Legend:
Beta-galactosidase [1] = biological target: T1, Beta-galactosidase (Rattus norvegicus, UniProt D3ZUM4); assay: Concentration that causes 50% inhibition of mammalian beta-galactosidase was determined in rat intestine; NI is less than 50 % inhibition at 1000 uM
T1 sequence (D3ZUM4 whole entry): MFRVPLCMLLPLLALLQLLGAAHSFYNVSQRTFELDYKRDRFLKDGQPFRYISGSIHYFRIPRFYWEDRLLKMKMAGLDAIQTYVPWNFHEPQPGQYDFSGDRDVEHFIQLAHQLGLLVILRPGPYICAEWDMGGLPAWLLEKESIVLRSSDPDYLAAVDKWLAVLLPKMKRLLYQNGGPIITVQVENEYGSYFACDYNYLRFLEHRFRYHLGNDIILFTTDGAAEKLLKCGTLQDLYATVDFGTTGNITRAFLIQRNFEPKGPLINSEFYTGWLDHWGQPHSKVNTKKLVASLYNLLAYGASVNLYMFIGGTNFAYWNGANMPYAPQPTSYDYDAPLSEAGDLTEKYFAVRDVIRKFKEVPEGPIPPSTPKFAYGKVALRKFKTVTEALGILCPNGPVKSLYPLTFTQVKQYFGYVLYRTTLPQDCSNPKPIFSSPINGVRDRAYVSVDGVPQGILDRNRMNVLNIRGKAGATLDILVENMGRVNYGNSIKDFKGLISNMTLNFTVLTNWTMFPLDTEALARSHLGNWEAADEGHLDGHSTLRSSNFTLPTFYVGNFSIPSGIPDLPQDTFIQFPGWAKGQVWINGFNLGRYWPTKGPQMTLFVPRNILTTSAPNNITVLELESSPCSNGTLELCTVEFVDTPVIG

[2] = Concentration that causes 50% inhibition of mammalian alpha-glucosidase (endoplasmic reticulum glucosidase II) was determined in rat liver NI is less than 50 % inhibition at 1000 uM; format: tissue-based
Beta-galactosidase [3] = biological target: T1, Beta-galactosidase; assay: Concentration that causes 50% inhibition of mammalian beta-galactosidase was determined in rat epididymis; NI is less than 50 % inhibition at 1000 uM; format: tissue-based
Beta-galactosidase [4] = biological target: T2, Beta-galactosidase (Bos taurus, UniProt Q58D55); assay: Concentration that causes 50% inhibition of mammalian cytosolic beta-galactosidase was determined in bovine liver NI is less than 50 % inhibition at 1000 uM; format: tissue-based
T2 sequence (Q58D55 whole entry): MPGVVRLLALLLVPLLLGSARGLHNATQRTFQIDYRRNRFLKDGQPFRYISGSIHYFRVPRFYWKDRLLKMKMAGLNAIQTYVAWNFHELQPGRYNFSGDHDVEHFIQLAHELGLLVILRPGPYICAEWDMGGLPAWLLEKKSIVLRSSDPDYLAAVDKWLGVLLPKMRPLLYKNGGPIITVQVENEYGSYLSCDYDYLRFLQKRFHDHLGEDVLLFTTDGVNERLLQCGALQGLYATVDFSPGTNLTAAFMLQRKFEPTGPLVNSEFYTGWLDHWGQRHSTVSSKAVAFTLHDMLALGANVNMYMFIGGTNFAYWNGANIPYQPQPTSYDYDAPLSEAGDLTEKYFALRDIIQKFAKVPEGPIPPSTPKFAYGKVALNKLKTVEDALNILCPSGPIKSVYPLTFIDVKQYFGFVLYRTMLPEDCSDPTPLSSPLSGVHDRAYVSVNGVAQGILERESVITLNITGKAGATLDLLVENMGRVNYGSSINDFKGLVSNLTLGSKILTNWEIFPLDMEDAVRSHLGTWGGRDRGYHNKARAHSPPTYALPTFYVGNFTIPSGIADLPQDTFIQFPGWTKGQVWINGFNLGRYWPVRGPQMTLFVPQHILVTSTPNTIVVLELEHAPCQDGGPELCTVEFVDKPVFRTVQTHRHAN

Trehalase [5] = biological target: T3, Trehalase (Rattus norvegicus, UniProt O70282); assay: Concentration that causes 50% inhibition of mammalian trehalase was determined in rat intestine
T3 sequence (O70282 whole entry): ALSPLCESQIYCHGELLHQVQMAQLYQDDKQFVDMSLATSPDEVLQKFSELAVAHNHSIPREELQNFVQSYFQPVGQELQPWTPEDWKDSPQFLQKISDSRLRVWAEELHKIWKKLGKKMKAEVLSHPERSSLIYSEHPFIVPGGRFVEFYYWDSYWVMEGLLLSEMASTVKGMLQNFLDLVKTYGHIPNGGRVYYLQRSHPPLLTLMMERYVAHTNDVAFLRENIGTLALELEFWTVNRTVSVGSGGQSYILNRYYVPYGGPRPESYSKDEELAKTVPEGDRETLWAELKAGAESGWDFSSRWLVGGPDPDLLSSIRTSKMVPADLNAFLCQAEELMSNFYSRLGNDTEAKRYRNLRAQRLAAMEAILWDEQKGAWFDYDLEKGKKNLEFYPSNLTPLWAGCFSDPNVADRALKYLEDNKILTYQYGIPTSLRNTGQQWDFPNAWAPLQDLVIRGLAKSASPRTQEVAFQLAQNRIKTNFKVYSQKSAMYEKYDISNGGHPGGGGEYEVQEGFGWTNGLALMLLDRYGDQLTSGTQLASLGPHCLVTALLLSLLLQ

Beta-galactosidase [6] = biological target: T2, Beta-galactosidase; assay: Concentration that causes 50% inhibition of mammalian lysosomal beta-galactosidase was determined in bovine liver NI is less than 50 % inhibition at 1000 uM; format: tissue-based
Beta-galactosidase [7] = biological target: T1, Beta-galactosidase; assay: Concentration that causes 50% inhibition of mammalian epididymal beta-galactosidase was determined in rat epididymis NI is less than 50 % inhibition at 1000 uM; format: tissue-based
Beta-galactosidase [8] = biological target: T1, Beta-galactosidase; assay: Concentration that causes 50% inhibition of mammalian lysosomal beta-galactosidase was determined in rat liverNI is less than 50 % inhibition at 1000 uM
Beta-galactosidase [9] = biological target: T1, Beta-galactosidase; assay: Concentration that causes 50% inhibition of mammalian epididymal beta-galactosidase was determined in rat epididymis; NI is less than 50 % inhibition at 1000 uM; format: tissue-based
Beta-galactosidase [10] = biological target: T2, Beta-galactosidase; assay: Concentration that causes 50% inhibition of mammalian lysosomal beta-galactosidase was determined in bovine liver; NI is less than 50 % inhibition at 1000 uM
Beta-galactosidase [11] = biological target: T1, Beta-galactosidase; assay: Concentration that causes 50% inhibition of mammalian lysosomal beta-galactosidase was determined in rat liver; NI is less than 50 % inhibition at 1000 uM
[12] = Concentration that causes 50% inhibition of mammalian alpha-glucosidase (endoplasmic reticulum glucosidase II) was determined in rat liver; NI is less than 50 % inhibition at 1000 uM
[13] = biological target: Lysosomal alpha-glucosidase (Rattus norvegicus, UniProt Q6P7A9); assay: Concentration that causes 50% inhibition of mammalian alpha-glucosidase (lysosomal) was determined in rat liver; NI is less than 50 % inhibition at 1000 uM
Alpha-glucosidase [14] = biological target: T4, Alpha-glucosidase (Bos taurus, UniProt Q9MYM4); assay: Inhibition of mammalian alpha-glucosidase (lysosomal) was determined in bovine liver; NI is less than 50 % inhibition at 1000 uM
Trehalase [15] = biological target: T3, Trehalase; assay: Concentration that causes 50% inhibition of mammalian trehalase was determined in rat intestine; NI is less than 50 % inhibition at 1000 uM
Beta-galactosidase [16] = biological target: T2, Beta-galactosidase; assay: Concentration that causes 50% inhibition of mammalian cytosolic beta-galactosidase was determined in bovine liver; NI is less than 50 % inhibition at 1000 uM
Alpha-glucosidase [17] = biological target: T4, Alpha-glucosidase; assay: Inhibition of mammalian alpha-glucosidase (lysosomal) was determined in bovine liver; format: tissue-based
[18] = Concentration that causes 50% inhibition of mammalian alpha-glucosidase (endoplasmic reticulum glucosidase II) was determined in rat liver; format: tissue-based
Beta-galactosidase [19] = biological target: T1, Beta-galactosidase; assay: Concentration that causes 50% inhibition of mammalian lactase beta-galactosidase was determined in rat intestine; NI is less than 50 % inhibition at 1000 uM
[20] = biological target: Lactase/phlorizin hydrolase (Rattus norvegicus, UniProt Q02401); assay: Tested for competitive inhibition of rat intestinal lactase
Outline: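 Brush border membranes from rat small intestine, assayed at pH 5.8 with lactose as substrate. Released D-glucose was measured colorimetrically by the D-glucose oxidase–peroxidase method. Ki and inhibition mode were determined.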

Trehalase [21] = biological target: T3, Trehalase; assay: Concentration that causes 50% inhibition of mammalian trehalase was determined in rat intestine; NI is less than 50 % inhibition at 1000 micro M

T4 sequence (Q9MYM4 whole entry): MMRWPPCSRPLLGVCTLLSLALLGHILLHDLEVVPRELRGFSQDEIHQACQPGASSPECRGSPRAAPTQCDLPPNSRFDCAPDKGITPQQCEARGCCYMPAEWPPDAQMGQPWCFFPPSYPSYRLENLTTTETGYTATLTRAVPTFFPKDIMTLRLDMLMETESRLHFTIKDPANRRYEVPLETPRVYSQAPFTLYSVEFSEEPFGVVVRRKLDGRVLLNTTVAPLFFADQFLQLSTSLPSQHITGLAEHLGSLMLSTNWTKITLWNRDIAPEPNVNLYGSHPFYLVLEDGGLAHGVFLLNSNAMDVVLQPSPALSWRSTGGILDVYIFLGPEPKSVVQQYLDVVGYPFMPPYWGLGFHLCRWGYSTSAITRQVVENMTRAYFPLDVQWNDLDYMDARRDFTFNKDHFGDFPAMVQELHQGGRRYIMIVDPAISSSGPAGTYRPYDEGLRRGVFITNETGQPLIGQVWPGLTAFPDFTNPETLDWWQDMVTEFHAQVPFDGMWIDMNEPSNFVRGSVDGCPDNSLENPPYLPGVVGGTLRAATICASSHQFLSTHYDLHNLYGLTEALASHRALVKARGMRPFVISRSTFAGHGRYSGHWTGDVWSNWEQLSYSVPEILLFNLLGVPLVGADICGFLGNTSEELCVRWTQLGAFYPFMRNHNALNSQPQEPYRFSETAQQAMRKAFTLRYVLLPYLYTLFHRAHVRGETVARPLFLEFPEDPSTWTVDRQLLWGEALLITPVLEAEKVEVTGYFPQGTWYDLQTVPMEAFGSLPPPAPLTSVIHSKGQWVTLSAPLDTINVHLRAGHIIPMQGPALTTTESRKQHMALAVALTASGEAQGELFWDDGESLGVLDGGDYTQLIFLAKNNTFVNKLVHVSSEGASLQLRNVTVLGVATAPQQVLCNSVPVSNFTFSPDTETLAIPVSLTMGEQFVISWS
Lysosomal alpha-glucosidase, sequence (Q6P7A9 whole entry): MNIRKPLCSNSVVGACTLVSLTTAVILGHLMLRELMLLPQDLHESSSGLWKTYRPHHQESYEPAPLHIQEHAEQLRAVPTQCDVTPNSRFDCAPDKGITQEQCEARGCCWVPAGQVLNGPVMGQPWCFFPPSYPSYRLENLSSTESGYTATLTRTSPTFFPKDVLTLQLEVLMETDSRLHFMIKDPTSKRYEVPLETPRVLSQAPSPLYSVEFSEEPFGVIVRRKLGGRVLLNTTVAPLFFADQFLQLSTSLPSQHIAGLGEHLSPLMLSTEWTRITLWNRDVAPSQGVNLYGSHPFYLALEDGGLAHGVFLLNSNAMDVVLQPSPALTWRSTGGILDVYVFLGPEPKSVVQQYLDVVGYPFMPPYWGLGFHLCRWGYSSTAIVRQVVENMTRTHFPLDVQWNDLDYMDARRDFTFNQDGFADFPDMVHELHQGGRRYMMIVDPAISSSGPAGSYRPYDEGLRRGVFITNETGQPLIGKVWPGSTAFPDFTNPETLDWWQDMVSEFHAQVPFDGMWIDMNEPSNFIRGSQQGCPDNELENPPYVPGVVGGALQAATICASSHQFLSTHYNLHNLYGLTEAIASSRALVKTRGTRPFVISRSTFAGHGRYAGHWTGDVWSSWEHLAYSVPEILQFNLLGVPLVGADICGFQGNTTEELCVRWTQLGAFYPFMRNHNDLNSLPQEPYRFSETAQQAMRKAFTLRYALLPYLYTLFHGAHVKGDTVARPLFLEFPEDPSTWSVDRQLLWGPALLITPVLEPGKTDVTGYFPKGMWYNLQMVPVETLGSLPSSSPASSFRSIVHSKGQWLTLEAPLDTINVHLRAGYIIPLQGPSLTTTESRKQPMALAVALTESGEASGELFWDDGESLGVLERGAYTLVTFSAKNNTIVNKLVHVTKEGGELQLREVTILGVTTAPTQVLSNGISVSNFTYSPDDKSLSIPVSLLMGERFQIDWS
Lactase/phlorizin hydrolase, sequence (Q02401 868-1928 limits assumed): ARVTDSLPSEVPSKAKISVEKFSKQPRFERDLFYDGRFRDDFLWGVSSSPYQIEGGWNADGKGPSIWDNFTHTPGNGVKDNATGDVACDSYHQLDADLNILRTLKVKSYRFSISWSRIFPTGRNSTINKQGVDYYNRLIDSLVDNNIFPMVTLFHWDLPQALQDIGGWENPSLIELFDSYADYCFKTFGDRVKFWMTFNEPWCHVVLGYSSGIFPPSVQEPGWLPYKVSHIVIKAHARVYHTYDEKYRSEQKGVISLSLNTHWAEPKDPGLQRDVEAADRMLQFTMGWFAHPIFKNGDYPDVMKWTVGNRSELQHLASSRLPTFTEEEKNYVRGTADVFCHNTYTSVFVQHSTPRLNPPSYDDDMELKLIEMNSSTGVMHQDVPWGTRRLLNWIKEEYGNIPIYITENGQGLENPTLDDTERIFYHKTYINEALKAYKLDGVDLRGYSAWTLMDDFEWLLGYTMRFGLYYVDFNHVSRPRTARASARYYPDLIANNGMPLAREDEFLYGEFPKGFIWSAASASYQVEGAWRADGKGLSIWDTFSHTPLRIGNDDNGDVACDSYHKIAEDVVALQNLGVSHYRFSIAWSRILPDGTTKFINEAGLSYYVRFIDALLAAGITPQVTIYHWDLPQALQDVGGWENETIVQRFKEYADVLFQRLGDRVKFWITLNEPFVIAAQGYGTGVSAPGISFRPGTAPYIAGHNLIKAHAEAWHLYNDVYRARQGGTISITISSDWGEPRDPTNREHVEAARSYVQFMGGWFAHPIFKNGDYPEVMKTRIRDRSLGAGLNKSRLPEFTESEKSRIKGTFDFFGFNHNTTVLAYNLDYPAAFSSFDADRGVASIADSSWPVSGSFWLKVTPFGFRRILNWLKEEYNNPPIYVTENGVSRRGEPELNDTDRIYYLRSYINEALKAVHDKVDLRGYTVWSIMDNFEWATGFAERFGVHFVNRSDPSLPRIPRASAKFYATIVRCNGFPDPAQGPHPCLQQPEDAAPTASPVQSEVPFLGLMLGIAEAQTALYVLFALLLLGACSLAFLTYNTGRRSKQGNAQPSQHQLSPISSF

SMILES | IC50 (Beta-galactosidase [9]) | IC50 (Beta-galactosidase [10]) | IC50 (Beta-galactosidase [11]) | IC50 [12] | IC50 [13] | IC50 (Trehalase [15]) | also measured
OC[C@H]1NC[C@H](O)[C@@H](O)[C@@H]1O (stereo in doubt; 2) [DUVOGLUSTAT] | – | – | – | – | – | – | IC50 (Beta-galactosidase [1]): No inhibition; IC50 [2]: No inhibition; IC50 (Beta-galactosidase [3]): No inhibition
OC[C@H]1NC[C@H](O)[C@@H](O)[C@@H]1O (stereo in doubt; 1) [DUVOGLUSTAT] | – | – | – | – | – | – | IC50 (Beta-galactosidase [4]): No inhibition; IC50 (Trehalase [5]): 42 µM; IC50 (Beta-galactosidase [6]): No inhibition; IC50 (Beta-galactosidase [7]): No inhibition; IC50 (Beta-galactosidase [8]): No inhibition
OC[C@H]1N[C@H](CO)[C@@H](O)[C@@H]1O | No inhibition | No inhibition | No inhibition | No inhibition | – | – | –
OC[C@H]1NC[C@H](O)[C@@H](O)[C@@H]1O [DUVOGLUSTAT] | No inhibition | No inhibition | No inhibition | No inhibition | No inhibition | No inhibition | IC50 (Alpha-glucosidase [14]): No inhibition
OC[C@H]1NC[C@H](O)[C@@H](O)[C@@H]1O (stereo in doubt; 4) [DUVOGLUSTAT] | – | – | – | – | – | – | IC50 (Beta-galactosidase [16]): No inhibition
OC[C@H]1NCC[C@@H](O)[C@@H]1O [FAGOMINE] | No inhibition | No inhibition | No inhibition | – | No inhibition | No inhibition | IC50 (Alpha-glucosidase [17]): 520 µM; IC50 [18]: 840 µM
OC[C@H]1NCC[C@@H](O)[C@H]1O | – | No inhibition | No inhibition | No inhibition | No inhibition | No inhibition | IC50 (Beta-galactosidase [16]): No inhibition; IC50 (Beta-galactosidase [19]): No inhibition; IC50 (Beta-galactosidase [7]): No inhibition
OC[C@H]1NCC[C@H](O)[C@@H]1O | No inhibition | No inhibition | No inhibition | – | No inhibition | – | Ki [20]: 1.9 µM; IC50 [2]: No inhibition; IC50 (Trehalase [21]): No inhibition; IC50 (Alpha-glucosidase [14]): No inhibition

Source: ChEMBL document CHEMBL1127386, “Nitrogen-in-the-ring pyranoses and furanoses: structural basis of inhibition of mammalian glycosidases” (J Med Chem, 1994)
